37 sequences from the array DNA melting data of Ke et al. (doi:10.1101/2024.01.08.574731) can be followed below.

A short description of series [1]: folding enthalpy; higher = less favourable; fluorescence melt of hairpins on a sequencing array, two-state fit. The following applies: sodium 0.088 M. Summed up:
(§1)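 To match UV melts, fitted temperatures were raised by 9.35 °C. These fits were bootstrapped two-state models that gave melting temperature and folding enthalpy, combined by inverse variance over four replicates. The input was normalised Cy3 fluorescence of library hairpins with annealed Cy3 and quencher oligos on a sequenced MiSeq flow cell, imaged in 50 mM Na-HEPES pH 8.0, 25 mM NaCl in 2.5 °C steps up to 60 °C.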

Series [2] is described as follows: melting temperature; fluorescence melt of hairpins on a sequencing array, two-state fit, raised by 9.35 °C to match UV melts. The settings on record: sodium 0.088 M. The essentials: as §1

With GGCCGCGGAAACACGGCC (((((.(....).))))), in series [1], the folding enthalpy is -45.4 kcal/mol. For the same sequence, the Tm in series [2] was 66.1 °C.

Consider CGGACGGAAACGTCTCCG ((((((....)))..))), for which the folding enthalpy in series [1] is -11.3 kcal/mol. The Tm in series [2] was 35.7 °C.

Consider GGACTGGGAAACCGGTTC (.((.((....)).)).), for which, in series [1], the folding enthalpy is -25.5 kcal/mol. Further, in series [2], the Tm is 37.5 °C.

Take GCAGCTGCGAAAGCATGC (((..(((....)))))): the folding enthalpy in series [1] was -11.6 kcal/mol. In addition, in series [2], the Tm amounted to 45.1 °C.

As for GCATCACGAAAGTGTGC (((.(((....)))))), in series [1], the folding enthalpy was -39.2 kcal/mol. Moreover, the Tm in series [2] turned out to be 56 °C.

GATCAACCTTTTGATC ((((((....)))))): in series [1], the folding enthalpy is -29.7 kcal/mol. Besides, the Tm in series [2] was determined as 41.8 °C.

For GATCCACACTTGGATC ((((((....)))))), the folding enthalpy in series [1] is -41.1 kcal/mol. For the same sequence, the Tm in series [2] came out at 52.1 °C.

Turning to GTTGACGCGAAAGCGAAC (((..(((....)))))), the folding enthalpy in series [1] was -12.9 kcal/mol. Also, the Tm in series [2] was found to be 39 °C.

On to GTTTGGGGAAACTCGAAC (((.(.(....).).))), for which the folding enthalpy in series [1] was -17.6 kcal/mol. The Tm in series [2] was 30.8 °C.

As for GTTATGCCGAAAGGCAAC (((..(((....)))))), the folding enthalpy in series [1] is -7.54 kcal/mol. The Tm in series [2] is 33 °C.

Consider GCAATGAAAATTGC (((((....))))), for which the folding enthalpy in series [1] was -22.7 kcal/mol. In series [2], the Tm came to 50.7 °C.

For GTACGTGAAAACGTAC ((((((....)))))), the folding enthalpy in series [1] was -37 kcal/mol. Further, the Tm in series [2] came to 59.5 °C.

With GATCGTTCCGACGATC ((((((....)))))), the folding enthalpy in series [1] is -40.9 kcal/mol. The Tm in series [2] was determined as 56.1 °C.

With GATCTCCATGGAGATC ((((((....)))))), the folding enthalpy in series [1] is -42 kcal/mol. Besides, in series [2], the Tm stood at 57.4 °C.

Turning to TTTGCGAAAGCAAA (((((....))))), in series [1], the folding enthalpy was -17.4 kcal/mol. Besides, in series [2], the Tm was 54.3 °C.

Take ACGGTGAAAACCGT (((((....))))): the folding enthalpy in series [1] was -22.9 kcal/mol. In series [2], the Tm is 55 °C.

With GCACGGACGAAAGTCTGC (((..(((....)))))), in series [1], the folding enthalpy is -12.9 kcal/mol. Moreover, the Tm in series [2] is 42.5 °C.

As to CGAGGCGGAAACGCTCG (((.(((....)))))), in series [1], the folding enthalpy was -20.5 kcal/mol. The Tm in series [2] came out at 51 °C.

Consider GTTCTCCGAAAGGAAAC (((.(((....)))))), for which the folding enthalpy in series [1] was -16 kcal/mol. For the same sequence, the Tm in series [2] worked out at 35.8 °C.

Take GATTGCGAAAGCAGTATC ((((((....)))..))): the folding enthalpy in series [1] is -10.9 kcal/mol. Further, the Tm in series [2] stood at 32.1 °C.

GCACTGGGAAACCAATGC (((.(((....))).))): in series [1], the folding enthalpy is -30.1 kcal/mol. The Tm in series [2] was determined as 40.3 °C.

Turning to GCGATGCGAAAGCTCCGC (((..((....))..))), the folding enthalpy in series [1] is -19.9 kcal/mol. Moreover, the Tm in series [2] came out at 52.5 °C.

On to GTTCGGGCGAAAGCCAAC (((..(((....)))))), for which, in series [1], the folding enthalpy is -10.7 kcal/mol. The Tm in series [2] stood at 26.2 °C.

With GAGAAGGGAAACCTTCTC (((((((....))))))), the folding enthalpy in series [1] was -50.6 kcal/mol. In addition, the Tm in series [2] is 55.5 °C.

For GATCCGCGCACGGATC ((((((....)))))), in series [1], the folding enthalpy is -39.2 kcal/mol. For the same sequence, the Tm in series [2] stood at 59.1 °C.

For the sequence GTTTGCGAAAGCATCAAC ((((((....)))..))), the folding enthalpy in series [1] was -8.63 kcal/mol. Moreover, the Tm in series [2] is 27.2 °C.

As for GTACGCGGAAACGCACAC ((..(((....)))..)), the folding enthalpy in series [1] is -13.8 kcal/mol. The Tm in series [2] was determined as 33.1 °C.

In the case of GTGATACGAAAGTAGCAC (((.(((....))).))), the folding enthalpy in series [1] is -48.7 kcal/mol. Further, the Tm in series [2] was 58.6 °C.

Consider GCATTGCCGAAAGGCTGC (((..(((....)))))), for which the folding enthalpy in series [1] was -14.8 kcal/mol. For the same sequence, the Tm in series [2] is 46.5 °C.

Regarding GTAAGGACGAAAGTCTAC (((..(((....)))))), the folding enthalpy in series [1] is -8.78 kcal/mol. In addition, the Tm in series [2] was found to be 30.2 °C.

For the sequence GTCGTCGAAAGACTTGAC ((((((....)))..))), the folding enthalpy in series [1] is -17 kcal/mol. The Tm in series [2] was determined as 38.4 °C.

As for GTCGAAGGAAACTTCGGC (.(((((....))))).), the folding enthalpy in series [1] is -43.1 kcal/mol. Besides, the Tm in series [2] was 51.3 °C.

For the sequence GCATTACGAAAGTATGC (((.(((....)))))), in series [1], the folding enthalpy was -26.9 kcal/mol. The Tm in series [2] stood at 48.7 °C.

In the case of GCAATGCGAAAGCACTGC (((.(((....))).))), the folding enthalpy in series [1] was -36.8 kcal/mol. In addition, the Tm in series [2] was 51.6 °C.

As for GGAAACGAAAGTTGTTCC ((((((....)))..))), the folding enthalpy in series [1] was -9.91 kcal/mol. The Tm in series [2] worked out at 24.9 °C.

Regarding GCGATCGAAAGATTTCGC ((((((....)))..))), in series [1], the folding enthalpy is -26.4 kcal/mol. Also, the Tm in series [2] was 39.8 °C.

As to GATCAGCCTTCTGATC ((((((....)))))), the folding enthalpy in series [1] is -37.9 kcal/mol. Moreover, the Tm in series [2] came to 48.5 °C.
